Measured values from different studies.
Lines come from different studies, so protocols differ.

Compound	tested on	assay	system	conditions	measurement	value
C#CCOc1ccc(/C=C/c2cc(OC)cc(OC)c2-c2cnnn2C(=O)NCC)cc1	RAW264.7	NO release, inhibitor, Griess	–	10 µM, LPS-stimulated	inhibition	71.3%
CN(Cc1ccc(C(C)(C)C)cc1)Cc1cccc2ccccc12	Trichophyton mentagrophytes	microbial growth, disc diffusion	ATCC18748	0.004 µg/mL, 72 h	inhibition zone	34 mm
CC#CCOc1ccc(/C=C/c2cc(OC)cc(OC)c2-c2cnnn2C(=O)NCCc2ccccc2)cc1	RAW264.7	NO release, inhibitor, Griess	–	10 µM, LPS-stimulated	inhibition	82.3%
N#Cc1c(-c2ccc(Cl)cc2Cl)c(C(N)=S)c(N)n(N)c1=O	Enterobacter cloacae	microbial growth, well diffusion	ATCC23355	500 µg/mL	inhibition zone	18 mm
O=C1C(NCCc2ccc(O)cc2)=CC2=NCCc3c[nH]c1c32	Babesia divergens	parasite growth, SYBR Green	–	60 h, blood stage	IC50	404 nM
O=C(c1ccc(Oc2ccc(OCc3ccccc3)cc2)c([N+](=O)[O-])c1)C(Cl)Cl	NCI-H1299	cell growth or viability, MTT	–	2.5 µM	inhibition	86.4%
CN(Cc1ccc(C2(C(F)(F)F)CC2)cc1)Cc1cccc2ccccc12	Trichophyton mentagrophytes	microbial growth, disc diffusion	ATCC18748	0.512 µg/mL, 72 h	inhibition zone	≥ 55 mm
CCCOc1ccc(/C=C/c2cc(OC)cc(OC)c2-c2cnnn2C(=O)NCCc2ccccc2)cc1	RAW264.7	NO release, inhibitor, Griess	–	10 µM, LPS-stimulated	inhibition	69.3%
O=C1CC[C@@H](COc2ccc(C(=O)C(Cl)Cl)cc2[N+](=O)[O-])N1	NCI-H1299	cell growth or viability, MTT	–	2.5 µM	inhibition	94.7%
C=CC(=O)NC1CCN(c2ncc3ncnc(Nc4ccc(Oc5ccc6c(c5)ncn6C)c(C)c4)c3n2)CC1	COR-L279	cell growth or viability	–	–	EC50	7.54 nM
CC#CCOc1ccc(/C=C/c2cc(OC)cc(OC)c2-c2cnnn2C(=O)NC(C)C)cc1	RAW264.7	NO release, inhibitor, Griess	–	10 µM, LPS-stimulated	inhibition	78.7%
N#Cc1ccc(Oc2ccc(C(=O)C(Cl)Cl)cc2[N+](=O)[O-])cc1	NCI-H1299	cell growth or viability, MTT	–	2.5 µM	inhibition	96.2%
